Laboratory results reported in publication PMC9446082 (Pharmacology Research & Perspectives, 2022).
pIC50, pKi: −log10 of the molar value.

Key:
[1] = test system: ERK phosphorylation; experiment: ERK phosphorylation in wild-type Sf9 cells; format: cell-based, Spodoptera frugiperda; settings: wild-type (non-transfected) Sf9 cells, data not shown
[2] = test system: GPER‐transduced Sf9 cells; experiment: EdU incorporation proliferation assay in GPER-transduced Sf9 cells; format: cell-based; settings: Spodoptera frugiperda, read-out: Cell proliferation IC50
[3] = target: T1, GPER (Homo sapiens, UniProt Q99527); experiment: [3H] 2-ME competition binding in GPER-transduced Sf9 cell particulate fractions
T1 sequence (Q99527 whole entry, species assumed): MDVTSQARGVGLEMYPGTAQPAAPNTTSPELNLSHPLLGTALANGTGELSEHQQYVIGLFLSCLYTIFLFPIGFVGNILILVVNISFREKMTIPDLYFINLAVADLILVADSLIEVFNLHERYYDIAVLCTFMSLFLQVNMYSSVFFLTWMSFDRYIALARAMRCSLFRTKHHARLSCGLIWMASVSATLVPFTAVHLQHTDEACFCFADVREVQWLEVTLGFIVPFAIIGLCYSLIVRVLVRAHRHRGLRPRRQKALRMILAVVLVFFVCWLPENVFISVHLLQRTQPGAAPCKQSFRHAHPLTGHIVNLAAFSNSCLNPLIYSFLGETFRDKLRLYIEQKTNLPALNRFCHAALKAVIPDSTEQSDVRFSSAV

[4] = target: T1, GPER; experiment: Dissociation rate of [3H] 2-ME binding in GPER-transduced Sf9 cells; settings: corresponding to Koff
Procedure, shortened: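 Particulate fraction (1000 × g then 20 000 × g spins) from Sf9 cells 48 h after human GPER baculovirus infection. Incubated with 2 nM [³H]2-ME for 120 min at 15°C, then diluted tenfold with ice-cold binding buffer (50 mM Tris-HCl pH 7.4). Bound radioactivity was sampled from 5 to 120 s by vacuum filtration through cellulose nitrate and scintillation counting. Nonspecific binding was taken with 100 nM unlabelled 2-ME. Mean ± SD, n = 4.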

[5] = target: T1, GPER; experiment: Guanine nucleotide sensitivity of [3H] 2-ME high-affinity binding; settings: GppNHp 100 μM, 5 mM Mg++, n = 3
Procedure, shortened: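 Sf9 particulate fraction expressing baculovirus-delivered GPER, incubated with [³H]2-ME (0.5–2 nM) with or without 100 μM GppNHp. Mg⁺⁺ was 5 mM to favour the high-affinity agonist state. Binding was in Tris-HCl pH 7.4 buffer with BSA, 120 min at 15°C. Reactions were stopped with ice-cold buffer, filtered and scintillation counted. Specific binding is total minus binding with 100 nM cold 2-ME added 12 min before radioligand.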

| pKi [3] | Compound | Inhibition of ERK phosphorylation in wild-type Sf9 cells [1] | pIC50 [2] | other results |
| --- | --- | --- | --- | --- |
|  | CC(=O)c1ccc2c(c1)[C@@H]1C=CC[C@@H]1[C@H](c1cc3c(cc1Br)OCO3)N2 (relative stereo) [G1, 1‐[(3aS,4R,9bR‐rel)‐4‐(6‐bromo‐1,3‐benzodioxol‐5‐yl)‐3a,4,5,9b‐tetrahydro‐[^3H]‐cyclopenta[c]quinolin‐8‐yl]‐ethanone] | did not inhibit |  |  |
| 8.82 | COc1cc2c(cc1O)CC[C@@H]1[C@@H]2CC[C@]2(C)[C@@H](O)CC[C@@H]12 [2‐ME, 2‐Methoxyestradiol] | did not inhibit | 10.59 |  |
|  | C[C@]12CC[C@@H]3c4ccc(O)cc4CC[C@H]3[C@@H]1CC[C@@H]2O [E2, Estradiol] | did not inhibit |  |  |
| 7.62 | C[C@]12CCC(=O)C=C1CC[C@@H]1[C@@H]2[C@@H](O)C[C@]2(C=O)[C@@H](C(=O)CO)CC[C@@H]12 [Aldosterone] | did not inhibit | 9.98 |  |
|  | [^3H] 2‐methoxyestradiol |  |  | Dissociation half-life [4]: 21 s |
|  | Nc1nc2c(ncn2[C@@H]2O[C@H](COP(=O)(O)OP(=O)(O)NP(=O)(O)O)[C@@H](O)[C@H]2O)c(=O)[nH]1 [GppNHp] |  |  | Reduction of high-affinity [3H] 2-ME binding ([5]; [3H] 2-ME 0.5 nM): 46 ± 23%; Reduction of high-affinity [3H] 2-ME binding ([5]; [3H] 2-ME 1 nM): 19 ± 7%; Reduction of high-affinity [3H] 2-ME binding ([5]; [3H] 2-ME 2 nM): 53 ± 24 |
